Most compounds without a hit are left out; they make up all but 2% or so of the library.
CHRM5 antagonist: blocks acetylcholine activation of human M5 receptor. CHO-hM5 cells, Fluo-8 calcium fluorescence, ACh EC80. 0.59% of 360,000 active. P08912. inhibition, % at 3 µM;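 active = inhibition above a per-plate cutoff, the mean of that plate's test compounds plus 3 SD, cut at about 27% in these data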;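 note: 0% = acetylcholine EC80 with DMSO and 100% = DMSO without agonist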
Target sequence (P08912 whole entry, looked up): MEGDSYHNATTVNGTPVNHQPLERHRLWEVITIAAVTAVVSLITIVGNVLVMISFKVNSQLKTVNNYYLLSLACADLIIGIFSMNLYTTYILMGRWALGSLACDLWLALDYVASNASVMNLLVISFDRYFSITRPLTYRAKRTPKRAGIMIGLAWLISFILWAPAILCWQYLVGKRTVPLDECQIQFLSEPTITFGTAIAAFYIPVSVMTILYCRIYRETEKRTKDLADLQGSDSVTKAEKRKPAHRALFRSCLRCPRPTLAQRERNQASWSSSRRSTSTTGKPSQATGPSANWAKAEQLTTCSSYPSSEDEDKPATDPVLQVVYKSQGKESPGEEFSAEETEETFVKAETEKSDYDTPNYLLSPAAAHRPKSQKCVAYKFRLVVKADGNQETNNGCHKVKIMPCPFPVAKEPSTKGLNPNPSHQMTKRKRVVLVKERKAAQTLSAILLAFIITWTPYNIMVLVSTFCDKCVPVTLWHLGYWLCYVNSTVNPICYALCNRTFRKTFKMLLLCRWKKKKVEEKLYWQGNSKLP
M5 PAM: CHRM5 positive allosteric modulation; P08912; CHO-K1 hM5, Fluo-8 calcium, ACh EC20 PAM; 0% = ACh EC20, 100% = ACh EC100; activation, % at 3 µM; 0.3% of 360,000 active;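 active = activation above the run cutoff, the mean activation of all test compounds plus 3 SD, cut at about 18% in these data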
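Measured by: Fluo-8 calcium fluorescence; material: human M5 receptor in CHO-K1 cells; schedule: Post-acetylcholine fluorescence recording 140 s; benchmarks: low control EC20 acetylcholine (0%), high control EC100 acetylcholine (100%); read-out: Max/basal fluorescence ratio as % of EC20–EC100 ACh window; compound: single dose, 3 µM nominal final test concentration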
CHRM1 agonist: human M1 muscarinic receptor agonism; P11229; CHO-K1 hM1, Fluo-8 calcium fluorescence, agonist mode; 0% DMSO, 100% acetylcholine EC100; activation, % at 3 µM; 0.33% of 360,000 active; AID 588814;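 active = activation above the run's mean compound activation plus 3 SD, cut at about 16% in these data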;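 note: peak over basal fluorescence ratio within a 140 s kinetic read after compound addition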
M1 PAM: positive allosteric modulators of human M1 muscarinic receptor. P11229. CHO-K1 hM1, Fluo-8 calcium fluorescence, ACh EC20; 0% = ACh EC20, 100% = maximal ACh. activation, % at 3 µM. 0.088% of 360,000 active. AID 588819; in the data active = activation above about 19%, passing the limit was not always enough
M1 antag: antagonists of human M1 muscarinic receptor; P11229; CHO-K1 hM1, Fluo-8 calcium fluorescence, ACh EC80 antagonist; 1.3% of 360,000 active; inhibition, % at 3 µM; AID 588852;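 active = percent inhibition above its own plate's cutoff, namely the mean of that plate's compound wells plus 3 SD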;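 note: peak over basal fluorescence ratio during 140 s after agonist addition; 0% = ACh EC80 plus DMSO and 100% = DMSO alone without agonist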
CHRM5 agonist: agonists of human muscarinic M5 receptor (CHRM5). 0.19% of 360,000 active. P08912. CHO-K1 hM5 cells, Fluo-8 calcium fluorescence; 0% DMSO wells, 100% maximal acetylcholine response. AID 624037. activation, % at 3 µM;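 active = activation above the run's mean over test compounds plus 3 SD, cut at about 23% in these data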;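 note: signal is peak over basal fluorescence ratio across the kinetic read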
* marks the source's active call; other numbers are inactive results; / = not tested or not shown.

SMILES	CHRM5 antagonist	M5 PAM	CHRM1 agonist	M1 PAM	M1 antag	CHRM5 agonist
Nc1ncc([N+](=O)[O-])s1	1	-1	-2	-4	4	1
Nc1ccc(-c2ccc(N)cc2)cc1	16	5	1	10	-14	1
C[N+]1([O-])[C@@H]2CC(OC(=O)[C@H](CO)c3ccccc3)C[C@H]1[C@@H]1O[C@@H]12 (some centres undefined)	98*	-18	-9	-26	100*	-1
CN1CCC(N(C)c2nc(-c3ccc([N+](=O)[O-])cc3)nc3ccccc23)CC1	4	0	-2	-4	-3	-3
O=c1[nH]c2ccccc2n1C1CCN(C(c2cc3ccccc3o2)c2nnnn2Cc2ccccc2)CC1 (centres undefined)	-2	-17	3	-8	1	7
CCOC(=O)[C@]12Cc3cc(OC)ccc3[C@H]1N(C1CCCCC1)C(=O)c1ccccc12	3	9	/	/	/	20
O=C(c1ccc(Cl)cc1)C1CCCN(Cc2ccc3ncccc3c2)C1 (centres undefined)	14	-30	0	-20	81*	-12
CN1C2CCC1CC(OC(=O)c1ccc(Cl)cc1)C2 (centres undefined)	32*	-15	-5	-22	77*	-12
CCOC(=O)CC(SP1(=S)OCC2(CC=CCC2)CO1)C(=O)OCC (centres undefined)	11	-40	1	-21	24*	2
CN(CC1COc2ccccc2O1)c1nc(-c2cccnc2)nc2ccccc12 (centres undefined)	0	-25	0	-13	30*	-6
COc1cccc(C(c2nnnn2-c2ccc3c(c2)OCCO3)N2CCC(n3c(=O)[nH]c4ccccc43)CC2)c1OC (centres undefined)	15	-10	20*	2	16	30*
COC(=O)C1=C(c2ccc(OCc3ccccc3)cc2)C[C@@H]2CC[C@H]1N2C(=O)NCc1ccc(F)cc1	4	-4	-6	-6	14	-1
COc1ccc(-n2nnnc2C(c2cccc(OC)c2OC)N2CCC(n3c(=O)[nH]c4ccccc43)CC2)cc1 (centres undefined)	9	-16	23*	8	-6	15
C[C@H](CO)N1C[C@H](C)[C@@H](CN(C)C(=O)Oc2ccccc2)OCc2cnnn2CCCC1=O	-3	1	-3	3	-11	1
CC(=O)Nc1cccc([As](=O)(c2cccc(NC(C)=O)c2)c2cccc(NC(C)=O)c2)c1	9	1	0	15	-17	2
CCOC(=O)[C@]12Cc3cc4ccccc4cc3[C@H]1N(Cc1ccccc1)C(=O)c1ccccc12	8	1	/	/	/	0
CN(C(=O)Cc1ccc2c(c1)OCO2)C1CCCN(Cc2ccccc2F)C1 (centres undefined)	-3	-15	-7	-27	46*	-22
C[N+]1(C)[C@@H]2CC[C@H]1CC(OC(=O)C(CO)c1ccccc1)C2 (some centres undefined)	99*	-18	-6	-26	99*	-2
O=C(CCc1ccccc1)N1Cc2cc(N3CCCCC3)ccc2-n2nncc2C1	3	-5	-10	-10	10	-2
Cc1cccc(-n2c(O)c(/C=C/C=Nc3ccccc3)c(=O)[nH]c2=O)c1	4	2	7	-9	7	8
Fc1ccc(C(OCCN2CCCC2)c2ccc(Br)cc2)cc1 (centres undefined)	38*	-18	-8	-23	81*	-5
CC(=O)Nc1cc([As](=O)(O)O)ccc1O	13	-13	20*	-6	-18	27*
Fc1ccc(C(OCCN2CCCC2)c2ccc(F)cc2)cc1	54*	-18	-9	-23	79*	-5
CC1(C)CN=C(Nc2ccc(F)c(Cl)c2)S1	3	-1	12	1	-10	15
C#CC[N+]1(C)[C@@H]2CC(OC(=O)C(CO)c3ccccc3)C[C@H]1C(O)C2 (some centres undefined)	98*	-22	-10	-27	101*	-9
SMILES	CHRM5 antagonist	M5 PAM	CHRM1 agonist	M1 PAM	M1 antag	CHRM5 agonist
O=C(c1ccc(Cl)cc1)C1CCCN(Cc2ccc3c(c2)OCCO3)C1 (centres undefined)	-8	-7	-13	-34	18	-10
O=c1[nH]c2ccccc2n1C1CCN(C(c2ccccc2OC(F)(F)F)c2nnnn2-c2ccc3c(c2)OCCO3)CC1 (centres undefined)	11	-15	3	1	-16	5
CC1(C)CN=C(Nc2ccc(F)c(F)c2)S1	0	-6	20*	6	-13	18
O=C(c1ccc2c(c1)OCO2)C1CCCN(Cc2ccc(F)c(F)c2)C1 (centres undefined)	4	-11	-7	-24	70*	-9
CCCCCCCCCCCCCCCC[N+](C)(C)C	38*	-18	-5	-23	34	-2
Cc1cccc(C)c1-n1nnnc1C(c1ccccc1OC(F)(F)F)N1CCC(n2c(=O)[nH]c3ccccc32)CC1 (centres undefined)	1	12	-2	-3	-16	0
C[N+]1(C)C2CCC1CC(OC(=O)c1ccccc1)C2 (centres undefined)	6	-22	-8	-9	12	-18
CCOC(=O)[C@]12Cc3cc(Cl)ccc3[C@H]1N(C1CCCCC1)C(=O)c1ccccc12	2	12	/	/	/	24*
CC1=C(O)C(=O)C=C2C1=CC=C1C2(C)CCC2(C)C3CC(C)(C(=O)O)CCC3(C)CCC12C (centres undefined)	37*	-23	0	-6	35	4
CCOc1ccc(C(=O)OC2CC3CCC(C2)N3C)cc1 (centres undefined)	12	-21	-12	-16	5	-11
O=C(c1ccc(Cl)cc1)C1CCCN(Cc2cccc3cnccc23)C1 (centres undefined)	48*	-36	-3	-23	70*	-16
Cc1cccc(C)c1-n1nnnc1C(C1CC1)N1CCC2(CC1)C(=O)NCN2c1ccccc1 (centres undefined)	10	-12	10	3	-15	7
Cc1ccccc1CC(=O)N(CCN(C)C)CC1CCCN(Cc2ccccc2F)C1 (centres undefined)	-2	-2	-8	2	-1	-4
Cn1c(O)c(/C=C/C=Nc2ccccc2)c(=O)n(C)c1=S	14	-7	58*	-17	34*	14
COc1c(OP2(=S)OCC(C)(C)CO2)cnn(C2CCCCC2)c1=O	-4	1	-4	-1	5	3

Screening data as filed in PubChem BioAssay.
